This data set in a line: In vivo stability of 18F-labeled Tz-derivatives. The conditions noted are these: naïve mice, plasma 30 min p.i., radio-TLC, n = 4. In a few lines:
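Naïve mice received the 18F-labeled tetrazine. Blood was collected after 30 min and plasma analysed by radio-TLC. Stability is expressed as the fraction (%) of radioactivity corresponding to intact compound (n = 4).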

The results in this text go back to PMC8033778 (ACS Pharmacology & Translational Science, 2021).

Each structure is given as a SMILES string.

Regarding `Cc1nnc(-c2ccc(OCc3cn(CC[18F])nn3)cc2)nn1` [[^18F]5, 3-(4-((1-(2-[18F]Fluoroethyl)-1H-1,2,3-triazol-4-yl)methoxy)phenyl)-6-methyl-1,2,4,5-tetrazine], the “in vivo stability (% intact [18F]Tz after 30 min)” value was 26%.
